Results from different studies.
Protocols differ between the studies behind these lines.
Target: Mitogen-activated protein kinase kinase kinase 9 (MAP3K9, Homo sapiens, UniProt P80192)

N#Cc1ccccc1CSc1nnc2c(n1)[nH]c1ccccc12  remaining binding (binding; competition with immobilised ligand; 10 µM): 98%
Cc1cc(C)c(-n2ccn3nc(-c4cccnc4)cc23)cc1NC(=O)c1cc(C#N)cc(S(F)(F)(F)(F)F)c1  remaining binding (cell-free assay; competition with immobilised ligand; 0.1 µM): 79.5%
c1cncc(-c2cccc(Nc3nccc(NC4CCCCC4)n3)c2)c1  remaining binding (binding; competition with immobilised ligand; 10 µM): 19%
O=C(c1ccc(Nc2ncc(Cl)c(-c3cc4ccccc4s3)n2)cc1)N1CCC(N2CCCC2)CC1  remaining binding (binding; competition with immobilised ligand; 1 µM): 4.3%
C[C@H]1CCN(c2nccc(-c3cnn4ncccc34)n2)C1  remaining binding (binding; 1 µM): 100%
Nc1c(C(=O)NCc2ccc(C(=O)NCCCC3CCCCC3)cc2)cnn1-c1ccccc1  remaining binding (cell-free assay; competition with immobilised ligand; 0.1 µM): 96%
COc1ccnn2ncc(-c3ccnc(N(C)C)n3)c12  remaining binding (binding; 1 µM): 91%
CNC(=O)[C@@H]1CC[C@@H](n2c(-c3ccc4cnccc4c3)nc3ccc(C(=O)NCc4cccc(C(N)=O)c4)cc32)C1  remaining binding (binding; competition with immobilised ligand; 1 µM): 100%
C[C@@H](c1cccc(C#N)c1)n1cc(Cl)cc(C(N)=O)c1=N  remaining binding (cell-free assay; competition with immobilised ligand; 1 µM): 100%
Cc1cnc(Nc2ccc(C(=O)N3CCC(N4CCCC4)CC3)cc2)nc1-c1cc2ccccc2s1  remaining binding (binding; competition with immobilised ligand; 1 µM): 3.3%
CN(C)C(=O)Cn1cc(-c2nc([C@@](C)(c3ccc(-c4cnc(N)nc4)cc3)C3CC3)no2)cn1  remaining binding (cell-free assay; competition with immobilised ligand; 1 µM): 100%
CCN1CCN(Cc2ccc(C(=O)Nc3ccc(C)c(Oc4ccc5c(c4)CC(=O)N5)c3)cc2C(F)(F)F)CC1  remaining binding (binding; competition with immobilised ligand; 1 µM): 100%
c1cnn2ncc(-c3ccnc(N4CCC45COC5)n3)c2c1  remaining binding (binding; 1 µM): 85%
O=C(NS(=O)(=O)c1ccc(NCC2CCOCC2)c([N+](=O)[O-])c1)c1ccc(N2CCN(Cc3ccc(C(F)(F)F)cc3-c3ccc(Cl)cc3)CC2)cc1Oc1cnc2[nH]ccc2c1  remaining binding (cell-free assay; competition with immobilised ligand; 1 µM): 100%
COc1cnc(Nc2cccc(S(N)(=O)=O)c2)nc1N1CCN(c2ccccc2)CC1  remaining binding (binding; competition with immobilised ligand; 1 µM): 73%
N[C@H]1CCN(c2nccc(-c3cnn4ncccc34)n2)C1  remaining binding (binding; 1 µM): 87%
CC(=O)C1=C(C)N(c2cccc(C(F)(F)F)c2)C(=O)N[C@@H]1c1ccc(C#N)nc1  remaining binding (cell-free assay; competition with immobilised ligand; 1 µM): 94%
CN(C)c1nccc(-c2cnn3ncccc23)n1  remaining binding (binding; 1 µM): 100%
Nc1ncc2c(n1)-c1c([nH]c3ccc(C#CC4CC4)cc13)CCCC2  remaining binding (binding; competition with immobilised ligand; 1 µM): 100%
Cc1cnn2ncc(-c3ccnc(N(C)C)n3)c2c1  remaining binding (binding; 1 µM): 100%
CN([C@@H]1CCc2c(CC(=O)O)c3ccccc3n2C1)S(=O)(=O)c1ccc(F)cc1  remaining binding (cell-free assay; competition with immobilised ligand; 1 µM): 100%
O=C(NCC1CCOCC1)c1n[nH]cc1NC(=O)c1c(F)cccc1F  remaining binding (binding; competition with immobilised ligand; 1 µM): 100%
COc1cc(-c2cn(C3CCc4c(F)cccc4N(CC(F)(F)F)C3=O)nn2)ccc1-n1cnc(C)c1 (stereo not shown)  remaining binding (cell-free assay; competition with immobilised ligand; 1 µM): 100%
O=C(c1ccc(Nc2ncc(Cl)c(-c3ccc(Cl)s3)n2)cc1)N1CCC(N2CCCC2)CC1  remaining binding (binding; competition with immobilised ligand; 1 µM): 8.9%
C[C@@H]1CN(c2ccc3ncc(-c4ccc5[nH]nc(C6CC6)c5c4)n3n2)C[C@H](C)O1  remaining binding (binding; competition with immobilised ligand; 0.5 µM): 100%
